Experimental data published in ChEMBL document CHEMBL1687762, “Aerosol therapy with colistin methanesulfonate: a biopharmaceutical issue illustrated in rats” (Antimicrob Agents Chemother, 2010).

Tests used:
Rattus norvegicus [1] = assay: Volume of distribution at steady state in Sprague-Dawley rat at 15 mg/kg, iv; type: ADME, organism-based; design: dose 15 mg/kg, route intravenous; conditions: in vivo
In short: (§1)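 CMS in 0.9% NaCl, 15 mg/kg, was given as an i.v. bolus through a femoral vein catheter to fasted male Sprague-Dawley rats (n=6). Arterial plasma was drawn at 0–180 min. CMS (measured as colistin after acid hydrolysis) and colistin were quantified by LC-MS/MS. Individual noncompartmental analysis; Vss = dose × AUMC / AUC².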

Rattus norvegicus [2] = assay: Half life in Sprague-Dawley rat at 15 mg/kg, iv; type: ADME, organism-based; design: dose 15 mg/kg, route intravenous; conditions: in vivo; in short: as §1
Rattus norvegicus [3] = assay: Half life in Sprague-Dawley rat assessed as Colistin level at 15 mg/kg, iv; type: ADME, organism-based; design: dose 15 mg/kg, route intravenous; conditions: in vivo; in short: as §1
Rattus norvegicus [4] = assay: AUC in Sprague-Dawley rat at 15 mg/kg, iv; type: ADME, organism-based, Plasma; design: dose 15 mg/kg, route intravenous; conditions: in vivo; in short: as §1
Rattus norvegicus [5] = assay: AUC in Sprague-Dawley rat assessed as Colistin level at 15 mg/kg, iv; type: ADME, organism-based, Plasma; design: dose 15 mg/kg, route intravenous; conditions: in vivo; in short: as §1
Rattus norvegicus [6] = assay: Half life in Sprague-Dawley rat at 15 mg/kg administered via intratracheal nebulization; type: ADME, organism-based; design: dose 15 mg/kg, route endotracheal; conditions: in vivo, inhaled_or_intranasal
In short: (§2)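 Male Sprague-Dawley rats (280–350 g) were fasted 12 h, with a femoral catheter implanted the day before. Under isoflurane, 100 µl of CMS at 50 mg/ml in 0.4% NaCl (15 mg/kg) was sprayed intratracheally with a MicroSprayer (n=5). Arterial plasma was sampled from 0 to 300 min. CMS (after sulfuric acid hydrolysis) and colistin were measured by LC-MS/MS. Noncompartmental analysis: trapezoidal AUC, terminal log-linear half-life.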

Rattus norvegicus [7] = assay: Half life in Sprague-Dawley rat assessed as Colistin level at 15 mg/kg administered via intratracheal nebulization; type: ADME, organism-based; design: dose 15 mg/kg, route endotracheal; conditions: in vivo, inhaled_or_intranasal; in short: as §2
Rattus norvegicus [8] = assay: AUC in Sprague-Dawley rat at 15 mg/kg administered via intratracheal nebulization; type: ADME, organism-based, Plasma; design: dose 15 mg/kg, route endotracheal; conditions: in vivo, inhaled_or_intranasal; in short: as §2
Rattus norvegicus [9] = assay: AUC in Sprague-Dawley rat assessed as Colistin level at 15 mg/kg administered via intratracheal nebulization; type: ADME, organism-based, Plasma; design: dose 15 mg/kg, route endotracheal; conditions: in vivo, inhaled_or_intranasal; in short: as §2
Rattus norvegicus [10] = assay: Cmax in Sprague-Dawley rat at 15 mg/kg administered via intratracheal nebulization; type: ADME, organism-based; design: dose 15 mg/kg, route endotracheal; conditions: in vivo, inhaled_or_intranasal; in short: as §2
Rattus norvegicus [11] = assay: Bioavailability in Sprague-Dawley rat at 15 mg/kg administered via intratracheal nebulization; type: ADME, organism-based; conditions: in vivo, inhaled_or_intranasal
In short: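 CMS bioavailability after intratracheal nebulization in rats (15 mg/kg) was taken as the mean CMS plasma AUC after nebulization divided by the mean CMS AUC after i.v. dosing at the same dose. It is reported as an average value.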

- Vdss (Rattus norvegicus [1]): 0.33 L/kg
- t1/2 (Rattus norvegicus [2]): 22 min
- t1/2 (Rattus norvegicus [3]): 35.5 min
- AUC (Rattus norvegicus [4]): 1079 µg·min/mL
- AUC (Rattus norvegicus [5]): 160 µg·min/mL
- t1/2 (Rattus norvegicus [6]): 21 min
- t1/2 (Rattus norvegicus [7]): 63.6 min
- AUC (Rattus norvegicus [8]): 756 µg·min/mL
- AUC (Rattus norvegicus [9]): 607 µg·min/mL
- Cmax (Rattus norvegicus [10]): 5600 ng/mL
- F (Rattus norvegicus [11]): 70%
Sequence: COLISTIMETHATE SODIUM
